Source: PMC6039207 (Clinical and Translational Science, 2018)
Marks after values point to notes of the source that are not given here.

Columns and labels:
[1] = [11C]MK3168 radiometabolite analysis and brain uptake; type: in vivo, human; conditions: for standardized uptake value (SUV), gray matter regions / tracer uptake in gray matter regions: baseline
Summary of the method: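 In healthy men, the tracer was given as a slow IV bolus (356 ± 57MBq; molar activity 111 ± 67 GBq/μmol), synchronized with a 90-min list-mode PET/CT acquisition after low-dose CT for attenuation correction. Discrete arterial samples at each scan measured parent tracer and radiometabolites as the input function. Brain time-activity curves came from MRI-coregistered, template-based regions.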

human FAAH = conditions: cited from earlier work
WBC FAAH = conditions: 4 mg once-daily dose more than sufficient; cited from earlier work
[2] = patients with osteoarthritis; cited from earlier work
[3] = single clinical doses, healthy volunteers; cited from earlier work
[4] = JNJ-42165279 plasma and urine pharmacokinetics, MAD study; type: in vivo, human
Summary of the method: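 Plasma and urine samples were taken from healthy volunteers given oral test compound once daily for 10 days (10–100 mg cohorts). Plasma was assayed by validated LC/MS/MS, with profiles over 0–24 h on day 1 and 0–96 h on day 10. PK parameters came from noncompartmental analysis. Accumulation ratios compared day 10 with day 1.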

[5] = JNJ-42165279 concentration in CSF, MAD study; type: in vivo, human; conditions: after 7 days
Summary of the method: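 Test compound in CSF was quantified by a validated LC/MS/MS method after 7 days of once-daily oral dosing in healthy volunteers: 10 mg young men, 25 mg young men, and 100 mg elderly (men only). Values were related to plasma concentrations at Cmax on day 10.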

plasma protein binding = type: in vitro ADME; conditions: humans, estimated
FAAH [6] = molecular target: T1, FAAH (Homo sapiens, UniProt O00519); assay: FAAH activity in leukocytes; type: in vivo
T1 sequence (O00519 1-579): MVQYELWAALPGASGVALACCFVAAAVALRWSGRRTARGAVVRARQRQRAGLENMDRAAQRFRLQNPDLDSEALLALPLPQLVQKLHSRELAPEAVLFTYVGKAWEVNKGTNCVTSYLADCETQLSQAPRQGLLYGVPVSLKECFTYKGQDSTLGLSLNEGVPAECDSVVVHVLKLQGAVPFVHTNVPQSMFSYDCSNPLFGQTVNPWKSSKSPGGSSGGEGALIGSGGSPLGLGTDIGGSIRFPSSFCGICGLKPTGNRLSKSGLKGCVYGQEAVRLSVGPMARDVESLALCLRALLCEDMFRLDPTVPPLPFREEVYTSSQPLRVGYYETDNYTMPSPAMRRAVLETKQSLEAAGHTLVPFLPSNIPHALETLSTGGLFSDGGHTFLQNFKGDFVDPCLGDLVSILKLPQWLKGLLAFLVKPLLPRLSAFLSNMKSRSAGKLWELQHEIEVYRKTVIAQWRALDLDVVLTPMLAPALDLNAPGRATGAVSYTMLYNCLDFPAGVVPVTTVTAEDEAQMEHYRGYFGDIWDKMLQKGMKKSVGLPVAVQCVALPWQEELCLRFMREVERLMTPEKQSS
Summary of the method: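 Leukocyte FAAH activity was assayed in healthy volunteers dosed orally once daily for 10 days (10–100 mg cohorts, placebo controls). It was expressed as percent of predose activity. Sampling ran 0–24 h postdose on day 1 and 0–96 h after the day-10 dose. In the PET study, leukocytes were also sampled at scan midpoint, about 4 h 45 min postdose.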

[7] = system: plasma FAA (AEA, OEA, PEA); assay: FAA concentrations in plasma; type: in vivo, human
Summary of the method: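 Plasma AEA, OEA and PEA were followed in healthy volunteers given oral test compound (10–100 mg) or placebo once daily for 10 days, six active and two placebo per cohort. Concentration–time profiles were taken on day 1 (0–24 h postdose) and day 10 (0–96 h postdose). Mean peak values were compared with mean peak placebo values.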

CSF FAA (AA, AEA, OEA) = assay: FAA concentrations in CSF; type: in vivo, human; conditions: for AEA concentration in cerebrospinal fluid / OEA concentration in cerebrospinal fluid / AA concentration in cerebrospinal fluid: young male volunteers, mean (SD)
Summary of the method: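 CSF sampled in the double-blind, placebo-controlled multiple-ascending-dose study in healthy volunteers. Oral test compound or placebo was given once daily for 10 days: 10, 25 or 75 mg in young men, 100 mg in young women, 100 mg in elderly subjects. AEA, OEA and arachidonic acid were measured predose and after 6–7 days of dosing. Values were expressed against predose or baseline.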

brain FAAH = molecular target: T2, brain FAAH (Homo sapiens, UniProt O00519); assay: brain FAAH occupancy by PET with [11C]MK3168; type: in vivo
T2 sequence (O00519 1-579): T1 sequence (O00519 1-579)
Summary of the method: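 Healthy men were scanned by PET with [11C]MK3168 at baseline. In Part 2, scans followed single oral doses (2.5–100 mg range, adaptive; tracer injected 1 h postdose), with repeat doses at least 1 week apart. In Part 3, scans were 24 h after a single dose and 24 h after the last of 7 daily doses. Occupancy came from two-tissue compartment VT, baseline versus treatment.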

[8] = treatment-emergent adverse events and safety, MAD study; type: in vivo, human; conditions: MAD and PET studies
Summary of the method: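 Safety covered treatment-emergent adverse events, physical examinations, laboratory tests, 12-lead ECG and vital signs. Subjects were healthy volunteers on 10 days of once-daily oral test compound (10–100 mg) or placebo, double-blind and randomized, six active and two placebo per cohort.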

behavioral evaluations = type: in vivo, human
FAAH [9] = conditions: cited from earlier work
[10] = day 10 vs day 1, doses 10–100 mg, range across cohorts
[11] = ∼24 h after stopping the 10 mg dosing
[12] = Predose (baseline), 10 mg cohort
[13] = Predose (baseline), 25 mg cohort
[14] = Predose (baseline), 75 mg cohort

SMILES: CN(C)C(=O)[C@H]1C[C@@H]1c1ccc(-c2ncn(C)c2Sc2ccc(Cl)cn2)cc1 [[^11C]MK3168]
- standardized uptake value (SUV), gray matter regions ([1]; at 20 min): ~3.0
- tracer uptake in gray matter regions ([1]; at 20 min): ~15 kBq/cc
- standardized uptake value (SUV), gray matter regions ([1]; at 90 min): ~2.0
- tracer uptake in gray matter regions ([1]; at 90 min): ~10 kBq/cc
- parent tracer remaining in plasma ([1]; baseline scans, 10 min postinjection): 30–40%
- elimination of tracer from plasma ([1]; baseline scans, 60 min p.i.): almost complete elimination
- IC50 (human FAAH): 1 ± 0.6 nM

SMILES: O=C(Nc1cccnn1)N1CCC(=Cc2cccc(Oc3ccc(C(F)(F)F)cn3)c2)CC1 [PF‐04457845]
- inhibition of WBC FAAH (WBC FAAH): 97%
- effect on pain perception [2]: no effect on pain perception

SMILES: CCCCCCC(C)(C)c1cc(O)c2c(c1)OC(C)(C)C1CCC(=O)CC21 (stereo not shown) [nabilone]
- effect on cognitive performance [3]: notable impairment on cognitive performance

SMILES: O=C(Nc1cnccc1Cl)N1CCN(Cc2ccc3c(c2)OC(F)(F)O3)CC1 [JNJ‐42165279]
- estimated accumulation ratio for AUC [4, 10]: 144–337%
- estimated accumulation ratio for Cmax [4, 10]: 98–156%
- terminal half-life ([4]; in vivo): 8 to 14 h
- Mean plasma half-life ([4]; range of cohort means, 10–100 mg QD): 8.14 to 14.1 h
- Mean concentration of JNJ-42165279 in CSF ([5]; cohort A (25 mg)): 8.95 ng/mL
- Mean concentration of JNJ-42165279 in CSF ([5]; cohort D, men only): 31.8 ng/mL
- Mean concentration of JNJ-42165279 in CSF ([5]; cohort E (10 mg)): 2.67 ng/mL
- CSF concentration relative to plasma values at Cmax on day 10 ([5]; slightly over): over 3%
- unbound fraction (plasma protein binding): 6.4–7.5%
- FAAH activity remaining in leukocytes, mean trough (FAAH [6]; relative to predose values, after a single dose, 10–100 mg dose range): 7.85–10.4%
- FAAH activity recovered in leukocytes (FAAH [6]; [11]): ~50%
- doses with maximal effect on plasma AEA turnover ([7]; in vivo): ≥ 75 mg
- increase of plasma AEA levels ([7]; lowest dose tested in the MAD study (10 mg)): ≥ 10 fold
- mean peak plasma AEA concentration versus mean peak placebo values ([7]; single doses 10–100 mg): 5.5–10 fold
- mean peak plasma OEA and PEA concentrations versus mean peak placebo ([7]; single doses 10–100 mg): 4.3–5.6 fold
- increase of mean CSF AEA concentration relative to predose (CSF FAA (AA, AEA, OEA); 10 mg daily for 7 days): ~45 fold
- increase of mean CSF OEA concentration relative to predose (CSF FAA (AA, AEA, OEA); 10 mg daily for 7 days): ~6.6 fold
- increase of mean CSF AEA concentration relative to predose (CSF FAA (AA, AEA, OEA); 25 mg daily for 7 days): ~41 fold
- increase of mean CSF OEA concentration relative to predose (CSF FAA (AA, AEA, OEA); 25 mg daily for 7 days): ~5.8 fold
- increase of mean CSF AEA concentration relative to predose (CSF FAA (AA, AEA, OEA); 75 mg daily for 7 days): ~77 fold
- increase of mean CSF OEA concentration relative to predose (CSF FAA (AA, AEA, OEA); 75 mg daily for 7 days): ~7.4 fold
- AEA concentration in cerebrospinal fluid (CSF FAA (AA, AEA, OEA); Day 7, 10 mg daily): 12.6 (4.86)
- OEA concentration in cerebrospinal fluid (CSF FAA (AA, AEA, OEA); Day 7, 10 mg daily): 139 (42.0)
- AA concentration in cerebrospinal fluid (CSF FAA (AA, AEA, OEA); Day 7, 25 mg daily, n=5): 1.44 (0.52) ^b
- AEA concentration in cerebrospinal fluid (CSF FAA (AA, AEA, OEA); Day 7, 25 mg daily, n=5): 21.24 (7.39) ^b
- OEA concentration in cerebrospinal fluid (CSF FAA (AA, AEA, OEA); Day 7, 25 mg daily, n=5): 116.81 (26.07) ^b
- AA concentration in cerebrospinal fluid (CSF FAA (AA, AEA, OEA); Day 7, 75 mg daily, n=5): 1.81 (0.72) ^b
- AEA concentration in cerebrospinal fluid (CSF FAA (AA, AEA, OEA); Day 7, 75 mg daily, n=5): 28.88 (9.52) ^b
- OEA concentration in cerebrospinal fluid (CSF FAA (AA, AEA, OEA); Day 7, 75 mg daily, n=5): 150.24 (34.64) ^b
- AEA concentration in cerebrospinal fluid (CSF FAA (AA, AEA, OEA); [12]): 0.28 (0.31)
- OEA concentration in cerebrospinal fluid (CSF FAA (AA, AEA, OEA); [12]): 21.2 (5.33)
- AA concentration in cerebrospinal fluid (CSF FAA (AA, AEA, OEA); [13]): 1.85 (0.52)
- AEA concentration in cerebrospinal fluid (CSF FAA (AA, AEA, OEA); [13]): 0.52 (0.16)
- OEA concentration in cerebrospinal fluid (CSF FAA (AA, AEA, OEA); [13]): 20.15 (10.19)
- AA concentration in cerebrospinal fluid (CSF FAA (AA, AEA, OEA); [14]): 2.04 (0.86)
- AEA concentration in cerebrospinal fluid (CSF FAA (AA, AEA, OEA); [14]): 0.38 (0.21)
- OEA concentration in cerebrospinal fluid (CSF FAA (AA, AEA, OEA); [14]): 20.21 (8.25)
- increase of AEA concentrations in CSF (CSF FAA (AA, AEA, OEA); after 7 days of dosing): 40–70 fold
- occupancy of brain FAAH (brain FAAH; 24 h after dosing with 10 mg): 80–85%
- FAAH occupancy at trough (brain FAAH; after the first dose of 10 mg): > 80%
- doses giving saturation of brain FAAH occupancy (brain FAAH; in vivo): ≥ 10 mg
- brain FAAH occupancy (brain FAAH; single doses of 2.5 and 5 mg, at estimated Cmax): lesser, although appreciable, occupancy
- brain FAAH occupancy (brain FAAH; single doses of 10, 25, and 50 mg, at estimated Cmax): 96–98%
- brain FAAH occupancy (brain FAAH; [11]): ≥ 80%
- deaths, serious or severe TEAEs, discontinuations due to TEAEs [8]: No deaths, serious, or severe treatment emergent adverse event (TEAEs) or discontinuations due to TEAEs
- vital signs, ECG parameters including QTc, physical examination [8]: no clinically significant treatment effects were observed
- quality of working memory (QWM) (behavioral evaluations; 100 mg, elderly volunteers, P ≤ 0.05, 4 h postdose days 1, 6, 10): significant negative treatment effect
- ARCI-53 report (behavioral evaluations; 100 mg, women of nonchild-bearing potential): slight similarity to sedatives and dissimilarity to stimulants
- treatment effect on tapping, tracking, and postural stability (behavioral evaluations; MAD study): No treatment effects were observed
- ARCI-53: experiences similar to marijuana or hallucinogens (behavioral evaluations; all groups): no groups reported experiences similar to marijuana or hallucinogens
- affinity for human over rat FAAH (FAAH [9]): much higher affinity
